Data on 20 molecules can be found in PMC3389222 (Bioorganic & medicinal chemistry letters, 2012).

Where two headings read alike, the source gives them in different places.

The test system of series [1] is HCV 1b replicon. Description: HCV 1b replicon system, block of HCV replication. In kind it is cell-based. As to conditions: for EC90: read-out: HCV Replicon EC90. (In general: In antiviral work, replicon cells carry a viral genome segment that copies itself.)
Series [2] can be described thus: Cytotoxicity in CEM cells. In kind it is cell-based. Particulars: human.
Series [3] in a line: Stability in human liver microsomes. Particulars: for Elimination rate constant (k): 1 μM compound, 1 mg/mL microsomal protein; for microsomal CLint at 1 μM: human. The series is classed as in vitro ADME. The procedure, abridged:
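Test compound incubated with human liver microsomes in potassium phosphate buffer. Samples taken at 5, 15, 30 and 60 min and analysed by LC-MS/MS. The elimination rate constant (k) was determined, and half-life (t1/2) and intrinsic clearance (CLint) were calculated from k.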
On the technique in general: Liver microsomes are a subcellular fraction often used to study metabolism.

Series [4] relates to PBM cells. Description: Cytotoxicity in PBM cells.
The test system of series [5] is PBM cells.
Series [6] has as its system HCV. Particulars: read-out: in vitro potency (EC50); cited from earlier work.
In series [7] the test system is HCV. As to conditions: cited from earlier work.
[8] abbreviates: Hepatitis C virus, read-out: HCV Replicon EC50.
The mark [9] stands for this setting: Hepatitis C virus, read-out: HCV Replicon EC50, HCV 1b replicon system.

As usually defined, the EC50 is the midpoint of the concentration-response curve. One may read the EC90 as the concentration needed for an effect of 90%. For the molecule `COC(=O)N[C@H](C(=O)N1C[C@H](N=[N+]=[N-])C[C@H]1c1nc(Br)c(-c2ccc(-c3ccc(-c4[nH]c([C@@H]5C[C@@H](N=[N+]=[N-])CN5C(=O)[C@@H](NC(=O)OC)C(C)C)nc4Br)cc3)cc2)[nH]1)C(C)C` [Compound 17], the concentration for a half-maximal effect (EC50) in series [1] (setting [8]) is 0.0026 nM. Further, the 90% effect concentration (EC90) in series [1] (Hepatitis C virus) came out at 0.0216 nM.

Regarding `COC(=O)N[C@H](C(=O)N1CCC[C@H]1c1ncc(-c2ccc(-c3ccc(-c4[nH]c([C@@H]5CCCN5C(=O)[C@@H](NC(=O)OC)C(C)C)nc4F)cc3)cc2)[nH]1)C(C)C` [Compound 5e], the EC50 in series [1] (setting [9]) came out at 0.0144 ± 0.004 nM.

For `COC(=O)N[C@H](C(=O)N1C[C@@H](N=[N+]=[N-])C[C@H]1c1nc(Br)c(-c2ccc(-c3ccc(-c4[nH]c([C@@H]5C[C@H](N=[N+]=[N-])CN5C(=O)[C@@H](NC(=O)OC)C(C)C)nc4Br)cc3)cc2)[nH]1)C(C)C` [Compound 19], the EC50 in series [1] (setting [8]) amounted to 0.0083 nM. In addition, the 90% effect concentration (EC90) in series [1] (Hepatitis C virus) was determined as 0.0553 nM.

Broadly, the CC50 is the concentration at which the toxic effect on the cells reaches its halfway point. A low value points to greater toxicity to the cells. On to `COC(=O)N[C@H](C(=O)N1C[C@@H](n2cc(-c3ccccc3)nn2)C[C@H]1c1ncc(-c2ccc(-c3ccc(-c4cnc([C@@H]5C[C@H](n6cc(-c7ccccc7)nn6)CN5C(=O)[C@@H](NC(=O)OC)C(C)C)[nH]4)cc3)cc2)[nH]1)C(C)C` [Compound 13], for which, in series [2], the CC50 was over 100000 nM. Also, the EC90 in series [1] (Hepatitis C virus) was over 10 nM.

For `COC(=O)N[C@H](C(=O)N1C[C@H](n2cc(-c3ccccc3)nn2)C[C@H]1c1ncc(-c2ccc(-c3ccc(-c4cnc([C@@H]5C[C@@H](n6cc(-c7ccccc7)nn6)CN5C(=O)[C@@H](NC(=O)OC)C(C)C)[nH]4)cc3)cc2)[nH]1)C(C)C` [Compound 11], the EC50 in series [1] (setting [8]) was 2.7 nM. The EC90 in series [1] (Hepatitis C virus) came to 9.2 nM.

In general, microsomal CLint refers to a measure of how fast metabolising enzymes remove a compound, apart from limits set by blood flow. Read a low microsomal CLint as slow turnover. Take `COC(=O)N[C@H](C(=O)N1CCC[C@H]1c1nc(Cl)c(-c2ccc(-c3ccc(-c4[nH]c([C@@H]5CCCN5C(=O)[C@@H](NC(=O)OC)C(C)C)nc4Cl)cc3)cc2)[nH]1)C(C)C` [Compound 5b]: in series [3], the “Elimination rate constant (k)” value came to 0.0058 and the intrinsic clearance (microsomal CLint) at 1 μM was under 8.6 µL/min/mg. The EC50 in series [1] (setting [9]) was found to be 0.0064 ± 0.003 nM.

Consider `COC(=O)N[C@H](C(=O)N1CCC[C@H]1c1nc(F)c(-c2ccc(-c3ccc(-c4[nH]c([C@@H]5CCCN5C(=O)[C@@H](NC(=O)OC)C(C)C)nc4F)cc3)cc2)[nH]1)C(C)C` [Compound 5d], for which the “toxicity in primary human lymphocytes relative to reference compound 1” value in series [4] is listed as “increased toxicity”. In series [3], the “Elimination rate constant (k)” value stood at 0.0056 and the intrinsic clearance (microsomal CLint) at 1 μM is under 8.6 µL/min/mg. The EC50 in series [1] (setting [9]) stood at 0.0068 ± 0.0033 nM.

Turning to `COC(=O)N[C@H](C(=O)N1C[C@@H](n2cc(C(=O)OC)nn2)C[C@H]1c1ncc(-c2ccc(-c3ccc(-c4cnc([C@@H]5C[C@H](n6cc(C(=O)OC)nn6)CN5C(=O)[C@@H](NC(=O)OC)C(C)C)[nH]4)cc3)cc2)[nH]1)C(C)C` [Compound 14], the EC50 in series [1] (setting [8]) was over 10 nM. Also, the concentration for an effect of 90% (EC90) in series [1] (Hepatitis C virus) was over 10 nM.

Take `COC(=O)N[C@H](C(=O)N1C[C@H](N=[N+]=[N-])C[C@H]1c1ncc(-c2ccc(-c3ccc(-c4[nH]c([C@@H]5C[C@@H](N=[N+]=[N-])CN5C(=O)[C@@H](NC(=O)OC)C(C)C)nc4Cl)cc3)cc2)[nH]1)C(C)C` [Compound 16]: in series [1] (setting [9]), the EC50 came out at 0.0063 nM.

As for `COC(=O)N[C@H](C(=O)N1C[C@H](N=[N+]=[N-])C[C@H]1c1nc(Cl)c(-c2ccc(-c3ccc(-c4[nH]c([C@@H]5C[C@@H](N=[N+]=[N-])CN5C(=O)[C@@H](NC(=O)OC)C(C)C)nc4Cl)cc3)cc2)[nH]1)C(C)C` [Compound 15], the 50% effective concentration (EC50) in series [1] (setting [8]) is 0.0047 nM. In series [1] (Hepatitis C virus), the EC90 was 0.0096 nM.

With `COC(=O)N[C@H](C(=O)N1C[C@H](N=[N+]=[N-])C[C@H]1c1ncc(-c2ccc(-c3ccc(-c4cnc([C@@H]5C[C@@H](N=[N+]=[N-])CN5C(=O)[C@@H](NC(=O)OC)C(C)C)[nH]4)cc3)cc2)[nH]1)C(C)C` [Compound 10], the EC50 is 0.0095 nM in series [1] (setting [9]) and 0.0184 ± 0.0126 nM in series [1] (read-out: HCV Replicon EC50, HCV 1b replicon system). Moreover, the EC90 in series [1] (Hepatitis C virus) worked out at 0.0542 ± 0.0341 nM.

`COC(=O)N[C@H](C(=O)N1CCC[C@H]1c1nc(-c2cccs2)c(-c2ccc(-c3ccc(-c4[nH]c([C@@H]5CCCN5C(=O)[C@@H](NC(=O)OC)C(C)C)nc4-c4cccs4)cc3)cc2)[nH]1)C(C)C` [Compound 8]: in series [1] (setting [9]), the EC50 was found to be 0.1 nM.

In the case of `COC(=O)N[C@H](C(=O)N1C[C@H](n2cc(C(=O)OC)nn2)C[C@H]1c1ncc(-c2ccc(-c3ccc(-c4cnc([C@@H]5C[C@@H](n6cc(C(=O)OC)nn6)CN5C(=O)[C@@H](NC(=O)OC)C(C)C)[nH]4)cc3)cc2)[nH]1)C(C)C` [Compound 12], the concentration for a half-maximal effect (EC50) in series [1] (setting [8]) is 0.0118 nM. For the same molecule, in series [1] (Hepatitis C virus), the EC90 was 0.0428 nM.

As to `COC(=O)N[C@H](C(=O)N1CCC[C@H]1c1nc(-c2ccccc2)c(-c2ccc(-c3ccc(-c4[nH]c([C@@H]5CCCN5C(=O)[C@@H](NC(=O)OC)C(C)C)nc4-c4ccccc4)cc3)cc2)[nH]1)C(C)C` [Compound 6], the EC50 in series [1] (setting [9]) worked out at 0.2 nM.

Regarding `COC(=O)N[C@H](C(=O)N1CCC[C@H]1c1nc(-c2ccco2)c(-c2ccc(-c3ccc(-c4[nH]c([C@@H]5CCCN5C(=O)[C@@H](NC(=O)OC)C(C)C)nc4-c4ccco4)cc3)cc2)[nH]1)C(C)C` [Compound 7], in series [1] (setting [9]), the EC50 was determined as 0.026 nM.

Consider `COC(=O)N[C@H](C(=O)N1C[C@@H](N=[N+]=[N-])C[C@H]1c1ncc(-c2ccc(-c3ccc(-c4cnc([C@@H]5C[C@H](N=[N+]=[N-])CN5C(=O)[C@@H](NC(=O)OC)C(C)C)[nH]4)cc3)cc2)[nH]1)C(C)C` [Compound 9], for which the EC50 in series [1] (setting [9]) turned out to be 0.023 nM. Further, the EC90 in series [1] (Hepatitis C virus) was 0.0352 nM.

As to `COC(=O)N[C@H](C(=O)N1CCC[C@H]1c1nc(I)c(-c2ccc(-c3ccc(-c4[nH]c([C@@H]5CCCN5C(=O)[C@@H](NC(=O)OC)C(C)C)nc4I)cc3)cc2)[nH]1)C(C)C` [Compound 5c], the “toxicity in primary human lymphocytes relative to reference compound 1” value in series [5] is “increased toxicity”. Besides, the “Elimination rate constant (k)” value in series [3] turned out to be 0.018. The EC50 in series [1] (setting [9]) amounted to 0.0055 ± 0.0019 nM.

On to `COC(=O)N[C@H](C(=O)N1CCC[C@H]1c1ncc(-c2ccc(-c3ccc(-c4cnc([C@@H]5CCCN5C(=O)[C@@H](NC(=O)OC)C(C)C)[nH]4)cc3)cc2)[nH]1)C(C)C` [BMS-790052], for which the EC50 in series [6] is at most 0.05 nM; in series [1] (setting [9]), 0.0042 ± 0.0015 nM. In series [3], the “Elimination rate constant (k)” value was found to be 0.012. In addition, the viral load decline entry in series [7] (after a single 100 mg dose) was “≈ 3.3 log10”. Also, the “toxicity after single dose” value in series [7] (single 100 mg dose) was “no signs of toxicity”.

Regarding `COC(=O)N[C@H](C(=O)N1CCC[C@H]1c1nc(Br)c(-c2ccc(-c3ccc(-c4[nH]c([C@@H]5CCCN5C(=O)[C@@H](NC(=O)OC)C(C)C)nc4Br)cc3)cc2)[nH]1)C(C)C` [Compound 5a], the “Elimination rate constant (k)” value in series [3] was determined as 0.01. The concentration for a half-maximal effect (EC50) in series [1] (setting [9]) worked out at 0.0059 ± 0.0039 nM.

As to `COC(=O)N[C@H](C(=O)N1C[C@@H](N=[N+]=[N-])C[C@H]1c1nc(Cl)c(-c2ccc(-c3ccc(-c4[nH]c([C@@H]5C[C@H](N=[N+]=[N-])CN5C(=O)[C@@H](NC(=O)OC)C(C)C)nc4Cl)cc3)cc2)[nH]1)C(C)C` [Compound 18], in series [1] (setting [8]), the half-maximal effective concentration (EC50) turned out to be 0.0112 nM. Besides, in series [1] (Hepatitis C virus), the concentration for an effect of 90% (EC90) was found to be 0.0746 nM.
